Source: ChEMBL document CHEMBL3232995, “Synthesis and evaluation of effective photoaffinity probe molecule of furospinosulin-1, a hypoxia-selective growth inhibitor” (Bioorg Med Chem, 2014)
Calls of active or inactive are those of the source. No cut-off for these calls is given here.

Assays:
[1] = test system: DU-145; experiment: Antiproliferative activity against human DU145 cells under hypoxia condition assessed as growth inhibition at 10 to 100 uM after 24 hrs by MTT assay; assay type: functional, cell-based
Outline: (§1)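 DU145 human prostate cancer cells kept in RPMI 1640 with 10% heat-inactivated FBS and kanamycin (50 µg/ml), 5% CO2, 37 °C. Seeded at 1 × 10⁴ cells/well. Held 4 h normoxic, then 12 h under 1% O2/5% CO2/94% N2 to induce hypoxia genes. Compound then added and plates kept a further 24 h hypoxic. Read-out by MTT, with inhibition as percent of parallel negative controls.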

[2] = test system: DU-145; experiment: Antiproliferative activity against human DU145 cells under normoxia condition assessed as growth inhibition at 10 to 100 uM after 24 hrs by MTT assay; assay type: functional, cell-based
Outline: (§2)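 DU145 cells were grown in RPMI 1640 with heat-inactivated 10% FBS and kanamycin (50 µg/ml) under humidified 5% CO2 at 37 °C and seeded at 1 × 10⁴ cells/well. Growth under normoxic conditions was measured by colorimetric MTT assay. Inhibition was taken relative to parallel negative controls.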

[3] = test system: DU-145; experiment: Antiproliferative activity against human DU145 cells under hypoxia condition assessed as growth inhibition at 3 to 30 uM after 24 hrs by MTT assay; assay type: functional, cell-based; outline: as §1
[4] = test system: DU-145; experiment: Inhibition of transcription factor complex formation in hypoxia-induced human DU145 cells assessed as reduction in nuclear proteins and Sp1 oligonucleotide probe complex at 100 to 300 uM by EMSA; assay type: functional, cell-based
Outline: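 Nuclear extracts were made from DU145 cells under normoxia or hypoxia. They were pre-incubated on ice for 20 min with compound (100 or 300 µM) in binding buffer: 10 mM Tris-HCl pH 7.5, 50 mM KCl, 5 mM MgCl2, 1 mM DTT, 1% glycerol, BSA, poly(dI-dC). Then 5'-biotinylated Sp1 oligonucleotide (4 fmol per 20 µL) was added for 15 min at room temperature. Complexes were resolved on 5% native PAGE in 0.5× TBE, blotted, and detected by streptavidin-HRP/ECL.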

[5] = test system: Mus musculus; experiment: Toxicity in mouse S180 cells allografted in ddY mouse assessed as diarrhea at 5 to 25 mg/kg, po administered once every 2 days for 2 weeks relative to control; assay type: organism-based, CCRF S-180; set-up: dose 5-25 mg/kg, route oral; settings: in vivo
Outline: (§3)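 Female ddY mice, 6 weeks old, received S180 sarcoma cells (1 × 10⁶ cells/body) subcutaneously in the right ventral flank. Dosing began one week after implantation: oral suspension in 1% CMC-Na, every other day for 2 weeks (7 doses). Tumors were excised and weighed to give the inhibition ratio against control. Four mice per group. Weight loss and diarrhea were watched throughout.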

[6] = test system: CCRF S-180; experiment: Antitumor activity against mouse S180 cells allografted in ddY mouse assessed as tumor growth at 10 mg/kg, po administered once every 2 days for 2 weeks relative to control; settings: CCRF S-180, po
[7] = test system: Mus musculus; experiment: Toxicity in mouse S180 cells allografted in ddY mouse assessed as weight loss at 5 to 25 mg/kg, po administered once every 2 days for 2 weeks relative to control; assay type: organism-based, CCRF S-180; set-up: dose 5-25 mg/kg, route oral; settings: in vivo; outline: as §3
[8] = test system: CCRF S-180; experiment: Antitumor activity against mouse S180 cells allografted in ddY mouse assessed as tumor growth at 5 mg/kg, po administered once every 2 days for 2 weeks relative to control; settings: CCRF S-180, po
[9] = test system: CCRF S-180; experiment: Antitumor activity against mouse S180 cells allografted in ddY mouse assessed as tumor growth at 25 mg/kg, po administered once every 2 days for 2 weeks relative to control; settings: CCRF S-180, po
[10] = test system: DU-145; experiment: Antiproliferative activity against human DU145 cells under hypoxia condition assessed as growth inhibition after 24 hrs by MTT assay; assay type: functional, cell-based; outline: as §1
[11] = test system: DU-145; experiment: Antiproliferative activity against normoxia-induced human DU145 cells assessed as growth inhibition after 24 hrs by MTT assay; assay type: functional, cell-based; outline: as §2

Structure (SMILES)	growth inhibition (GI) [1]	growth inhibition (GI) [2]	growth inhibition (GI) [3]	Activity [4]	other results
CC(=O)OC/C(C)=C/CC/C(C)=C/CC/C(C)=C/CC/C(C)=C/CCc1ccoc1	Active	Active			
C/C(=C\CC/C(C)=C/CCc1ccoc1)CC/C=C(\C)CC/C=C(\C)CCc1cn(CCOCCOCCNC(=O)CSC[C@H](NC(=O)c2ccc(C(=O)c3ccccc3)cc2)C(=O)NCCOCCOCCOCCn2cc(CNC(=O)CCCC[C@@H]3SC[C@@H]4NC(=O)N[C@@H]43)nn2)nn1			Active	Active	
C#CCOC/C(C)=C/CC/C(C)=C/CC/C(C)=C/CC/C(C)=C/CCc1ccoc1	Active	Active			
C#CC/C(C)=C/CC/C(C)=C/CC/C(C)=C/CC/C(C)=C/CCc1ccoc1	Active	Active			
C/C(=C\CC/C(C)=C/CC/C(C)=C/CC/C(C)=C/CCc1ccoc1)CO	Active	Active			
C/C(=C\CC/C(C)=C/CCc1ccoc1)CC/C=C(\C)CC/C=C(\C)CCc1cn(CCOCCOCCOCCNC(=O)CSC[C@H](NC(=O)c2ccc(C(=O)c3ccccc3)cc2)C(=O)NCCOCCOCCOCCn2cc(CNC(=O)CCCC[C@@H]3SC[C@@H]4NC(=O)N[C@@H]43)nn2)nn1			Active	Active	
C/C(=C\CC/C(C)=C/CCc1ccoc1)CC/C=C(\C)CC/C=C(\C)CCc1cn(CCCCCNC(=O)CSC[C@H](NC(=O)c2ccc(C(=O)c3ccccc3)cc2)C(=O)NCCOCCOCCOCCn2cc(CNC(=O)CCCC[C@@H]3SC[C@@H]4NC(=O)N[C@@H]43)nn2)nn1			inactive	inactive	
C/C(=C\CC/C(C)=C/CCc1ccoc1)CC/C=C(\C)CC/C=C(\C)CCc1cn(CCCNC(=O)CSC[C@H](NC(=O)c2ccc(C(=O)c3ccccc3)cc2)C(=O)NCCOCCOCCOCCn2cc(CNC(=O)CCCC[C@@H]3SC[C@@H]4NC(=O)N[C@@H]43)nn2)nn1			inactive	inactive	
CC(C)=CCC/C(C)=C/CC/C(C)=C/CC/C(C)=C/CCc1ccoc1	Active	Active			
CC#CCC/C(C)=C/CC/C(C)=C/CC/C(C)=C/CC/C(C)=C/CCc1ccoc1	Active	Active			
C#CCC/C(C)=C/CC/C(C)=C/CC/C(C)=C/CC/C(C)=C/CCc1ccoc1	Active	Active			Activity [5]: Non-toxic; level, % of control at 10 mg/kg [6]: 26%; Activity [7]: Non-toxic; level, % of control at 5 mg/kg [8]: 45%; level, % of control at 25 mg/kg [9]: 11%; growth inhibition (GI) [10]: Dose-dependent effect; growth inhibition (GI) [11]: Dose-dependent effect
